# Published values of several laboratories.
# Each line is one published result; the experiments were not run side by side.
# Target: Serine/threonine-protein kinase TBK1 (TBK1, Homo sapiens, UniProt Q9UHD2)
# Residues used in one study (Q9UHD2 1-729): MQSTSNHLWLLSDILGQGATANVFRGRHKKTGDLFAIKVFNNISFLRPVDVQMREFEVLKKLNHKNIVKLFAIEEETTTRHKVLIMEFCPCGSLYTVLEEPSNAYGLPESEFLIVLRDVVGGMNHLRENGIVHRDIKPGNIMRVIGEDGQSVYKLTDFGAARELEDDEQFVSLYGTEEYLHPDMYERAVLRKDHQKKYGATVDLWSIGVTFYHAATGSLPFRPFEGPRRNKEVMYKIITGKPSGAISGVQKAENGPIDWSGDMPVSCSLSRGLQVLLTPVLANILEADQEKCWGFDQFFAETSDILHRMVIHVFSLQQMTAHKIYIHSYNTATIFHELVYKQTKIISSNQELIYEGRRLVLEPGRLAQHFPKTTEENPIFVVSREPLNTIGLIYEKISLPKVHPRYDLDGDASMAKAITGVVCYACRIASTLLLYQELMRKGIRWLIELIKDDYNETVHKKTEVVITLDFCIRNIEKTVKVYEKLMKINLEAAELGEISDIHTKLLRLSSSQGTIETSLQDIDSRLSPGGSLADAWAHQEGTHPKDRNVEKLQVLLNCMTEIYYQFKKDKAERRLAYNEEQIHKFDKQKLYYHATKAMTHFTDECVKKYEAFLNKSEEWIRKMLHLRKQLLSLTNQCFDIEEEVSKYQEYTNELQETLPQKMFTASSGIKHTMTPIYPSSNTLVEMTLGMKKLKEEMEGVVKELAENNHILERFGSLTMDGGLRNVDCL
SMILES,effect on,mode,technique,tested at,measurement,result
O=c1[nH]c2ccccc2n1C1CCN(Cc2ccc(-c3[nH]c4cc5ncnc5cc4nc3-c3ccccc3)cc2)CC1,cell-free assay,,,0.5 µM,remaining signal,92.7%
Cn1cc(-c2cc(F)cc(N3CCn4c(cc5c4CCCC5)C3=O)c2CO)cc(Nc2ccc(N3CCN(C4COC4)CC3)cn2)c1=O,enzyme activity,inhibitor,,0.1 µM,inhibition,18%
N#CC1(c2ccccn2)CCN(Cc2cc(C(=O)O)c(=O)n3ccccc23)CC1,cell-free assay,,competition with immobilised ligand,1 µM,remaining binding,98%
Cn1cc(-c2cccc(N3CCc4c(sc5c4CC(C)(C)C5)C3=O)c2CO)cc(Nc2ccncn2)c1=O,enzyme activity,inhibitor,,1 µM,inhibition,4%
C#Cc1n[nH]c2c(-c3cn(C(C)c4ccccn4)c(=O)[nH]c3=O)cc(F)cc12 (centres unmarked),enzyme activity,inhibitor,,1 µM,inhibition,6.5%
Cc1nn(C)cc1-c1nc2c(N3CCN(Cc4ccc(Cl)cc4)CC3)c(Cl)cnc2[nH]1,binding,,competition with immobilised ligand,1 µM,remaining binding,90%
Cn1cncc1[C@](O)(COc1ccc(C#N)cc1-c1ccc(OC(F)(F)F)cc1)c1ccc(C#N)cc1,cell-free assay,,competition with immobilised ligand,1 µM,remaining binding,100%
COc1cc(Nc2ncc(F)c(Nc3ccc4c(n3)NC(=O)C(C)(C)O4)n2)cc(OC)c1OC,binding,,,10 µM,inhibition,100%
COc1ncccc1-c1cnn2ccc(N3CCN(C(=O)OC(C)C)CC3)nc12,binding,,competition with immobilised ligand,1 µM,remaining binding,78%
CC(C)(C)c1cc(C=C(C#N)C#N)cc(Br)c1O,enzyme activity,inhibitor,,0.5 µM,remaining activity,90.2%
C#Cc1n[nH]c2c(-c3cn([C@@H](C)c4ccccc4)c(=O)[nH]c3=O)cc(F)cc12,enzyme activity,inhibitor,,0.1 µM,inhibition,4.4%
